ChEMBL document CHEMBL1955822, “Camptothecin (CPT) directly binds to human heterogeneous nuclear ribonucleoprotein A1 (hnRNP A1) and inhibits the hnRNP A1/topoisomerase I interaction” (Bioorg Med Chem, 2011)
Active and inactive are the calls of the source. The calls are words filed in the database; no cut-off is given here.

Tests used:
[1] = test system: Drosophila melanogaster; assay: Growth inhibition of Drosophila melanogaster expressing Hrb87F mutant KG02089 assessed as reduction in eclosion rate at 25 uM after 15 days; type: functional, organism-based
Procedure, shortened: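 Eggs of Hrb87F KG02089 mutant and CantonS wild-type immersed in 25 µM drug or DMSO in 4% EtOH/5% DMSO vehicle. Adults emerging within 15 days counted. Rate = N(mutant)/N(WT) × 100%. Means ± S.E. of three independent experiments.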

[2] = target: T1, Heterogeneous nuclear ribonucleoprotein A1 (Homo sapiens, UniProt P09651); assay: Binding affinity to human hnRNP A1 expressed in HeLa cells after 16 hrs by avidin-agarose bead pull down assay; type: cell-based
Procedure, shortened: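 HeLa cells grown in DMEM/10% FCS, 37 °C, 5% CO2; 10^7 cells lysed 1 min in Tris pH 8.0/NaCl/EDTA/0.5% Triton-X; supernatant precleared on avidin-agarose, then 16 h at 4 °C with biotinylated CPT probe (1 mM stock, 1:10 into lysate) or DMSO; avidin-agarose capture 1 h at 4 °C, PBS washes, SDS-PAGE, anti-hnRNP A1 western blot with chemiluminescence.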

[3] = target: T1, Heterogeneous nuclear ribonucleoprotein A1; assay: Binding affinity to recombinant GST-tagged human hnRNP A1 expressed in Escherichia coli after 16 hrs by avidin-agarose bead pull down assay
Procedure, shortened: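 Lysate of E. coli expressing hnRNP A1-GST made by sonication in Tris pH 8.0/150 mM NaCl/EDTA/PMSF. Precleared on avidin-agarose, then mixed with biotinylated CPT probe (1 mM stock, 1:10) or DMSO for 16 h at 4 °C. Bound material captured 1 h on avidin-agarose, washed five times in PBS, run on 15% SDS-PAGE and immunoblotted for hnRNP A1.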

[4] = target: T1, Heterogeneous nuclear ribonucleoprotein A1; assay: Inhibition of recombinant GST-tagged human hnRNP A1/his-tagged top1 cap region interaction expressed in Escherichia coli by SPR biosensor analysis
Procedure, shortened: (§1)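 Biacore SPR, CM5 chip with His-tagged top I cap region (215–433) amine-coupled at pH 5, about 10,000 RU. hnRNP A1-GST injected at various concentrations with or without CPT in HBS-EP/5% DMSO, 20 µl/min, 25 °C. Data analysed by Langmuir and Lineweaver-Burk plots under a non-competitive inhibition model.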

[5] = target: T1, Heterogeneous nuclear ribonucleoprotein A1; assay: Binding affinity to recombinant GST-tagged human hnRNP A1 expressed in Escherichia coli using QCM biosensor by Scatchard plot analysis
Procedure, shortened: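 Quartz crystal microbalance with GST-affinity-purified hnRNP A1-GST immobilised on gold electrode; cuvette of PBS–10% DMSO at 25 °C; CPT injected at final 12.5–250 nM; frequency change monitored; Langmuir and Scatchard plots; means ± S.E. of three independent experiments.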

[6] = test system: Drosophila melanogaster; assay: Growth inhibition of Drosophila melanogaster expressing Hrb87F mutant BG02743 assessed as reduction in eclosion rate after 15 days; type: functional, organism-based
Procedure, shortened: (§2)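 Drosophila eggs from 20 adults (laid over 24 h) immersed in 250 µl CPT at 0, 5, 12.5, 25 or 50 µM in 4% EtOH/5% DMSO. Adults emerging within 15 days counted. Eclosion rate = N(µM)/N(0 µM) × 100%, compared with wild-type CantonS. Means ± S.E. of three independent experiments.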

[7] = test system: Drosophila melanogaster; assay: Growth inhibition of 7 day-old Drosophila melanogaster pupa expressing Hrb87F mutant KG02089 at 25 to 50 uM after 15 days; type: functional, organism-based
Procedure, shortened: (§3)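 Drosophila eggs from 20 adults (laid over 24 h) immersed in 250 µl CPT at 0, 5, 12.5, 25 or 50 µM in 4% EtOH/5% DMSO. Development and pupal phenotype followed at 5, 7 and 14 days after dosing. Wild-type CantonS served as reference.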

[8] = test system: Drosophila melanogaster; assay: Growth inhibition of Drosophila melanogaster expressing Hrb87F mutant KG02089 assessed as reduction in eclosion rate after 15 days; type: functional, organism-based; procedure, shortened: as §2
[9] = test system: Drosophila melanogaster; assay: Growth inhibition of 7 day-old Drosophila melanogaster pupa expressing Hrb87F mutant BG02743 at 25 to 50 uM after 15 days; type: functional, organism-based; procedure, shortened: as §3
[10] = target: T1, Heterogeneous nuclear ribonucleoprotein A1; assay: Noncompetitive inhibition of recombinant GST-tagged human hnRNP A1 binding to recombinant His-tagged top1 cap region by SPR biosensor analysis; procedure, shortened: as §1
[11] = target: T1, Heterogeneous nuclear ribonucleoprotein A1; assay: Inhibition of recombinant GST-tagged human hnRNP A1/his-tagged top1 cap region interaction expressed in expressed in Escherichia coli assessed as pBR322 DNA relaxation after 30 mins by agarose gel electrophoresis
Procedure, shortened: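 Calf thymus topoisomerase I (2 U) incubated with 1 µg supercoiled pBR322 in Tris pH 8/KCl/MgCl2/DTT/spermidine/BSA, with or without 100 µM CPT or 0.5 µM hnRNP A1-GST, for 30 min at 37 °C. Reaction stopped with SDS at 75 °C, then proteinase K digestion. Products run on 1% agarose gel and stained with EtBr.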

T1 sequence (P09651 whole entry): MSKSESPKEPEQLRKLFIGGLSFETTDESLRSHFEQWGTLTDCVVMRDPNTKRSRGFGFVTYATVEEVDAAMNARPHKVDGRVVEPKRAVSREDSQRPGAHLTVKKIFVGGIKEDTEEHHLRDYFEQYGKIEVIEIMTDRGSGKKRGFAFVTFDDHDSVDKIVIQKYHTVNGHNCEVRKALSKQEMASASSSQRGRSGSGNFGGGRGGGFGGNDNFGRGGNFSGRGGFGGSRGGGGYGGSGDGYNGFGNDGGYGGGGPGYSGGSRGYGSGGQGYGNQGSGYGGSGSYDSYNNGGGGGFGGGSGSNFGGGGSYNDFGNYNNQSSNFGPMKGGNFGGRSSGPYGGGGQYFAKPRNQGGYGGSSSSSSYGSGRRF

CC(=O)O[C@H]1C(=O)[C@@]2(C)[C@H]([C@H](OC(=O)c3ccccc3)[C@]3(O)C[C@H](OC(=O)[C@H](O)[C@@H](NC(=O)c4ccccc4)c4ccccc4)C(C)=C1C3(C)C)[C@]1(OC(C)=O)CO[C@@H]1C[C@@H]2O
growth inhibition (GI) [1]: inactive

CC[C@@]1(OC(=O)CCCCCNC(=O)CCCC[C@@H]2SC[C@@H]3NC(=O)N[C@@H]32)C(=O)OCc2c1cc1n(c2=O)Cc2cc3ccccc3nc2-1
Activity [2]: Active | Activity [3]: Active

CCc1c2c(nc3ccc(OC(=O)N4CCC(N5CCCCC5)CC4)cc13)-c1cc3c(c(=O)n1C2)COC(=O)[C@]3(O)CC
growth inhibition (GI) [1]: inactive

COc1cccc2c1C(=O)c1c(O)c3c(c(O)c1C2=O)C[C@@](O)(C(=O)CO)C[C@@H]3O[C@H]1C[C@H](N)[C@H](O)[C@H](C)O1
growth inhibition (GI) [1]: inactive

CC[C@@]1(O)C(=O)OCc2c1cc1n(c2=O)Cc2cc3ccccc3nc2-1 [CAMPTOTHECIN]
inhibition [4]: Active | Bmax [5]: 67 pg/mm2 | Kd [5]: 82.7 nM | growth inhibition (GI) [6]: Dose-dependent effect | growth inhibition (GI) [7]: Active | growth inhibition (GI) [8]: Dose-dependent effect | growth inhibition (GI) [9]: Active | inhibition [10]: Active | inhibition [11]: Active

BLEOMYCIN
growth inhibition (GI) [1]: inactive
